EP2 antag: human EP2 receptor antagonists, primary screen, TR-FRET cAMP, C6 glioma cells; Prostaglandin E2 receptor EP2 subtype (Homo sapiens), P43116; C6 glioma cells expressing human EP2; cells stimulated with saturating PGE2; inhibition, % at 25 µM; 0.52% of 260,000 active; AID 1422, 2008;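 active = percent inhibition above 40 after rounding to a whole number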;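 also: rat C6 glioma host cells with rolipram phosphodiesterase inhibitor present; the protocol text gives 20 µM as final concentration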
Target sequence (P43116 whole entry, looked up): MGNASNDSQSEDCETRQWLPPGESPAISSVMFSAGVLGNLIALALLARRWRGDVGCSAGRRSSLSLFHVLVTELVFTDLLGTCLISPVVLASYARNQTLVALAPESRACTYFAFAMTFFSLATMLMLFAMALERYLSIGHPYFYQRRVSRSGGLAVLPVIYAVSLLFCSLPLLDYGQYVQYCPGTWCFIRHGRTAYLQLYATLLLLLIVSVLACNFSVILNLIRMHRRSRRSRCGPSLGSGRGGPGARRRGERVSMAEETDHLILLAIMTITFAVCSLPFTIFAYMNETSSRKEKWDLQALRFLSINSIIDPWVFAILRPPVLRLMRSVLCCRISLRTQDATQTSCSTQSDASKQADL
NPY-Y2 antag: NPY-Y2 receptor antagonists, primary screen, cell-based; Neuropeptide Y receptor type 2 (Homo sapiens), P49146; NPY-Y2 expressing cells, antagonist mode; inhibition, % at 2.7 µM; 0.99% of 140,000 active; AID 793, 2007; in the data active = inhibition above about 17%;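 also: 0% = vehicle with agonist challenge and 100% = reference antagonist with challenge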
EP2 mod: EP2 receptor modulators, cAMP readout, primary screen, cell-based, HTRF cAMP, PGE2 stimulation; EP2-expressing cells, cAMP HTRF FRET, PGE2 co-stimulation; induction, % at 25 µM; 0.83% of 260,000 active;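 active = compounds whose cAMP rise, as percent of the full-agonist control response, exceeds 60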;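 also: rat C6 glioma line stably carrying human EP2 under a CMV promoter; the protocol text gives 20 µM as final concentration; 100% = response of wells given 1 µM PGE2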
NPY2 pot ag: NPY-Y2 potentiators or agonists, primary screen, cell-based | Neuropeptide Y receptor type 2 (Homo sapiens), P49146 | cells expressing NPY-Y2, potentiator/agonist read-out | activation, % at 3.6 µM | 0.45% of 220,000 active | AID 1359, 2008; in the data active = activation above about 27%;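 also: cells stimulated with NPY near EC25 plus isoproterenol at EC100; 0% = vehicle plus submaximal agonist and 100% = vehicle plus saturating agonist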
NPY-Y1 antag: NPY-Y1 receptor antagonists, primary screen, cell-based; 1% of 200,000 active; AID 1040, 2008; inhibition, % at 3.6 µM; HEK293-CNG Y1 cells, membrane potential fluorescence; NPY at EC95, then isoproterenol;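 active = inhibition above the campaign mean inhibition of all tested compounds plus 3 SD, cut at about 20% in these data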;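 also: 0% = DMSO wells given NPY plus isoproterenol and 100% = isoproterenol alone without NPY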
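Assay system: HEK293 Y1/CNG channel cell line; Doses: single compound dose of 3.6 µM, 0.4% DMSO; Timing: dye 3 h, compound 60 min room temperature, stimulation 45 min; Technique: Membrane-potential fluorescent dye readout; Measure: % inhibition of NPY effect.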
NPY-Y1 PAM-ag: NPY-Y1 receptor potentiators or agonists, primary screen, cell-based | Neuropeptide Y receptor type 1 (Homo sapiens), P25929 | NPY-Y1 expressing cells, potentiator/agonist activation | activation, % at 3.6 µM | 0.37% of 220,000 active; in the data active = activation above about 33%, passing the limit was not always enough;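 also: cells stimulated with NPY at EC10 then isoproterenol at EC100; 0% = low agonist plus stimulus and 100% = saturating agonist plus stimulus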
Active calls of the source: *; / = not tested or not shown; ! = not confirmed by another sample. A selection: hits, their analogues and other compounds. The true share with any hit is near 2.8%.

SMILES	EP2 antag	NPY-Y2 antag	EP2 mod	NPY2 pot ag	NPY-Y1 antag	NPY-Y1 PAM-ag
O=c1oc2ccccc2n1CCOc1cccc2ccccc12	8	/	3	/	/	/
CCCc1nc(-c2ccc(-c3ccc(C)cc3)nc2OCC)no1	12	/	69*	/	/	/
O=C(/C=C/c1cccc([N+](=O)[O-])c1)NCCc1ccc(F)cc1	13	9	-78	7	3	-7
COC(=O)CSc1nc(C)cc(Oc2ccccc2)n1	10	3	12	-12	6	-8
Cc1cccc(C2(O)CCN(CC(O)c3ccc4c(c3)OCCO4)CC2)c1 (centres undefined)	4	/	-46	/	/	/
O=C1/C(=C/c2cccc3ccccc23)CCCc2ccccc21	/	2	61*	-2	7	-29
C(=N\Nc1nc2ccccc2[nH]1)/c1cccc2nccnc12	15	/	-101	-2	/	-17
CCOC(=O)c1c(NC(C)=O)sc2c1CC(C)CC2 (centres undefined)	8	/	80*	/	/	/
CO[C@@H]1/C=C\O[C@]2(C)Oc3c(C)c(O)c4c(O)c(cc(O)c4c3C2=O)NC(=O)C(C)=C/C=C\[C@H](C)[C@@H](O)[C@H](C)[C@H](O)[C@H](C)[C@H](OC(C)=O)[C@@H]1C	45*	/	38	/	/	/
COc1ccc(C(=O)CSc2nnc(CCc3ccccc3)n2-c2ccccc2)cc1	6	6	40	-25	6	-37
O=C(Cn1nc(-c2nccc3ccccc23)oc1=O)N1CCc2ccccc21	1	/	-48	/	/	/
Cc1cccn2c(CNCCCn3ncc4ccccc43)c(C(=O)N3CCCCC3)nc12	3	/	1	-5	1	-1
CC1=NN(C(=O)c2ccncc2)C(=O)[C@@H]1N=Nc1ccc2ccccc2c1	58*	/	-21	/	/	/
N#Cc1ccc(NC(=O)CSc2nc(N)c(C#N)cc2C#N)cc1	43*	/	-5	/	/	/
COC(=O)C1=CC(C(=O)c2cccs2)=NN(c2ccc(OC)cc2)C1C(=O)OC (centres undefined)	10	-1	63*	17	-2	-2
O=C(Nc1sc(NC(=O)c2cccs2)nc1-c1cccs1)c1ccccc1	18	/	61*	/	/	/
CCN1CCOC(CC(=O)Nc2cccc(C)c2)C1=O (centres undefined)	5	/	69*	/	/	/
CCOC(=O)c1cc2ccc(OC(=O)c3ccco3)cc2oc1=O	8	0	2	11	-4	-6
Cc1cccc(N=N/C(=C\O)C(=O)c2cccs2)c1	7	/	64*	-6	-7	-10
NC(=O)CSc1nnc(-c2ccccc2Cl)o1	8	/	-9	/	/	/
COc1ccc(C2CC(=O)C3=C(C2)NC(C)=C(C(=O)OC2CCCC2)C3c2ccc(C)o2)cc1OC (centres undefined)	40*	/	-6	/	/	/
N#Cc1cc2cc3c(cc2nc1SCC(=O)NCCc1ccccc1)OCCO3	38	/	73*	/	/	/
CC(C(=O)N1CCCC1c1nc2ccccc2[nH]1)n1ncc2ccccc2c1=O (centres undefined)	7	/	-42	/	/	/
O=C(Nc1cccc2ccccc12)N1CCCN(c2c(Cl)cncc2Cl)CC1	41*	/	-61	15	/	30
C(CCc1nnc2c(n1)CCCC2)Cc1nnc2c(n1)CCCC2	45*	/	10	/	/	/
SMILES	EP2 antag	NPY-Y2 antag	EP2 mod	NPY2 pot ag	NPY-Y1 antag	NPY-Y1 PAM-ag
CC1C2C(c3ccccc3)N(C)C(=O)N(C)C2N(C)C(=O)N1C (centres undefined)	6	1	20	5	-3	12
O=C(CN1CCCC(O)C1)N1c2ccccc2Sc2ccc(C(F)(F)F)cc21 (centres undefined)	6	4	15	10	-4	-19
Cc1cc2n(n1)C(c1ccccc1)Nc1ccccc1-2 (centres undefined)	8	3	64*!	5	3	15
CCC(C)(C)n1nnnc1C(c1ccc(OC)c(OC)c1)N1CCN(c2cccc(OC)c2)CC1 (centres undefined)	16	22*	6	-12	24*	-34
CCc1c(C)sc2nc(C(C)C)n3c(=O)n(Cc4ccncc4)nc3c12	/	/	61*	/	/	/
Cc1ccc(-n2c(SCC(=O)N3CCCC3)nnc2-c2cccnc2)cc1	7	/	-47	/	/	/
O=C1C=C(NCCc2cc(Br)c(O)c(Br)c2)C(=O)c2ncccc21	104*	/	-49	/	/	/
COc1ccc(-c2nc3ccccc3n2OC(C)C(=O)O)cc1 (centres undefined)	6	/	8	-8	3	-1
Cc1ccc(Nc2nc(N)c([N+](=O)[O-])c(NCc3ccccc3)n2)cc1	2	/	74*	17	/	46
CCOC(=O)c1c(C)oc2ccc(O)c(CN3CCCCC3)c12	4	22*	18	-10	27*	-32
Cc1c[nH]c2cccc(OCC(O)CNC(C)(C)C)c12 (centres undefined)	11	0	-21	104*	-18	109*
N#CC(C#N)=C1C=CC=CN1/C(=C\c1ccccc1)C(=O)c1cccs1	49*	1	2	3	-3	-10
CC(=O)O[C@H]1CCC2(C)C3=C(CCC2C1(C)C)[C@@]1(C)CC[C@@H](C(C)CCC=C(C)C)[C@]1(C)CC3 (some centres undefined)	9	/	11	/	/	/
CCC(c1nnnn1Cc1ccc(F)cc1)N1CCN(C2CCCCC2)CC1 (centres undefined)	24	37*	-7	-15	39*	-14
COc1ccccc1NC(=O)C(NC(=O)OC(C)(C)C)C(C)OCc1ccccc1 (centres undefined)	4	6	63*	1	7	-7
N#Cc1nc(COc2ccc(Br)cc2)oc1N1CCN(Cc2ccccc2)CC1	11	32*	-5	-11	35*	-12
CC(=O)Nc1ccc(CN(Cc2ccc3c(c2)OCO3)CC(C)O)cc1 (centres undefined)	9	/	4	/	/	/
Cc1cccc2cc(CN(Cc3nnnn3CCc3ccccc3)C3CCCC3)c(=O)[nH]c12	8	/	51	/	/	/
CCCCSc1nc(C)nc2c1c(=O)n(C)c(=O)n2C	10	0	63*	4	0	3
CCCC(=O)Nc1ccc(NC(=O)c2cccc(F)c2)nc1	4	/	-6	/	/	/
Cc1cc(-c2cccs2)c2c(n1)sc1c(=O)[nH]c(=O)[nH]c12	47*	0	31	11	-3	-17
COc1cc(C2Nc3c(Cl)cc(Cl)cc3C3C=CCC32)cc(OC)c1OC (centres undefined)	11	/	62*	/	/	/
COc1cc(-c2noc(C3CCCN(S(=O)(=O)c4ccc(F)cc4)C3)n2)cc(OC)c1OC (centres undefined)	9	/	-28	/	/	/
COc1ccc(Cn2nnnc2C(c2cc3ccc(C)cc3[nH]c2=O)N2CCOCC2)cc1 (centres undefined)	9	/	0	/	/	/

Assay outcomes from PubChem.
